The conditions of data set [1]: cited from earlier work.
A further data set has as its system human DIPG cell lines. The note with it: cited from earlier work.
Data set [2] can be described thus: Protein binding in murine plasma. In kind it is in vitro ADME. The note with it: murine plasma compartment.
For data set [3] the following is noted: rat; cited from earlier work.
The next data set deals with high-grade gliomas. The following applies: in combination with bevacizumab, twelve patients; cited from earlier work.
The subject of the next data set is refractory solid tumors. The note with it: 9 pediatric patients; cited from earlier work.
For data set [4] the following is noted: human plasma; cited from earlier work.
The conditions of data set [5]: murine plasma; cited from earlier work.
The test system of another data set is DIPG cultures. The note with it: cited from earlier work.
Data set [6] is described as follows: Clearance predicted for the mouse by body surface area scaling. The note with it: body surface area scaling from dog and rat.
The conditions of data set [7]: cited from earlier work. The source holds these as a separate data set.
For data set [8] the following is noted: cited from earlier work. The source holds these as a separate data set.
Data set [9] is described as follows: Plasma and brain pharmacokinetics of panobinostat in CD-1 female mice. In kind it is in vivo. The essentials:
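Single tail-vein dose of 15 mg/kg (3 mg/mL in PBS with 20% DMSO and 20% PEG-400) given to 12 mice, with 3 killed at each of 1, 2, 4 and 7 h. Heparinized plasma and brains frozen at −80 °C. LC–MS with internal standard, using 9-point 1–500 ng/mL calibration fitted by 1/x2 regression. Cmax taken as highest observed concentration, AUC1–7 by trapezoidal rule, and clearance from a […] model.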

Another data set concerns P-gp. The note with it: cited from earlier work.
On the set-up of data set [10]: species or system human.
For data set [11] the following is noted: IP and IV administration; cited from earlier work.
The conditions of data set [12]: cited from earlier work. The source holds these as a separate data set.
For data set [13] the following is noted: dog; cited from earlier work.
The mark [14] stands for this setting: female, CD-1, mouse, brain, intravenous, 15 mg/kg.
Setting [15] is: female, CD-1, mouse, brain, iv, 15 mg/kg.
The mark [16] stands for this setting: female, CD-1, mouse, brain/plasma, iv, 15 mg/kg.
[17] abbreviates: female, CD-1, mouse, plasma, intravenous, 15 mg/kg.
[18] abbreviates: female, CD-1, mouse, plasma, iv, 15 mg/kg.
The mark [19] stands for this setting: intraperitoneal injection, single time-point 4 h.

Several values for one entry are separate records, joined by “and”; a condition that tells them apart may be missing. Identical values can stand only once. Like-named read-outs stand apart in the source and are kept apart here.

`Cc1nc(Nc2ncc(C(=O)Nc3c(C)cccc3Cl)s2)cc(N2CCN(CCO)CC2)n1` [dasatinib]: in [1], the “concentrations in the brain after inhibition of P-gp with everolimus” value is “increased concentrations”.

Usually IC50 stands for the concentration that gives 50% inhibition. For orientation: Cmax means the maximum level reached in the sampled fluid or tissue. As a reminder, the Vd is the apparent volume that relates the amount in the body to the concentration in plasma or blood. Higher therefore signals extensive tissue distribution. The Kp is tissue or fluid exposure divided by exposure in the circulation. Broadly, the clearance is a measure of how efficiently the substance is removed, as volume per time. Low values mean inefficient removal, high ones efficient removal. One may read the AUC as the area under the concentration-time curve, a measure of exposure. Higher therefore signals high exposure. `Cc1[nH]c2ccccc2c1CCNCc1ccc(/C=C/C(=O)NO)cc1` [panobinostat, 2-hydroxypropanoic acid, compound with 2-(E)-Nhydroxy-3-[4-[[[2-(2-methyl-1H-indol-3-yl)ethyl]amino]methyl]phenyl]-2-propenamide]: the IC50 in the data set on human DIPG cell lines (prior DIPG models) is 28.3 nM. Further, in the data set with human DIPG cell lines (range in human DIPG cell lines), the IC50 is 12.1 to 28.3 nM. Besides, the “drug unbound in plasma” value in [2] worked out at 40%. The volume of distribution in [3] is reported as 40.2 L/kg. Also, in the data set on high-grade gliomas, the “median progression free survival (PFS)” value is 4.3 months, the “patients achieving a partial response” value was “Three” and the “patients with stable disease” value is reported as 6 patients. For the same compound, in the data set on refractory solid tumors, the objective response result is “No patient had an objective response”, the “patients with stable disease” value is recorded as 3 patients and the tolerability result is “acceptable tolerability”. Also, the protein binding in data set [4] is recorded as 75–90%. Further, in data set [5], the protein binding result is recorded as “approximately 60%”. Further, the “DIPG cultures demonstrating sensitivity” value with DIPG cultures is listed as 12 of the 16. Moreover, in data set [6], the “clearance predicted in the mouse” value was 918 mL/min/kg. In [7], the BCS class entry is listed as “Class II”, the “permeability (BCS)” value is given as “high permeability” and the “solubility (BCS)” value is given as “low solubility”. The “brain penetration in clinical reports” value in data set [8] is “minimal to no brain penetration”. Also, the “concentrations in the CSF” value in [8] (prior studies) is “negligible concentrations”. For the same compound, in data set [9] (15 mg/kg IV, mice, trapezoidal rule, 1 h to 7 h), the “AUC1–7 for brain” value turned out to be 250 ng·h/g. For the same compound, in data set [9] (setting [14]), the concentration at 1 h was 60.5 ng/g and 63.2 ng/mL and 181 nM; the concentration at 2 h worked out at 42.9 ± 5.4 ng/g; the concentration at 4 h was 33.2 ± 6.1 ng/g; the concentration at 7 h was 28.1 ng/g and 29.4 ng/mL and 84.1 nM. In data set [9] (setting [15]), this compound had a maximum concentration (Cmax) of 72.4 ng/g and a distribution volume (Vd) of 49.8 L/kg. For the same compound, in [9] (setting [16]), the concentration ratio (Kp) came out at 2.63, the concentration ratio (Kp) at 1 h worked out at 2.22, the Kp at 2 h is 5.67 and the partition ratio (Kp) at 4 h turned out to be 22.4. Moreover, in [9] (setting [16]), the Kp at 7 h is 12.1. Moreover, in data set [9] (setting [17]), the volume of distribution (Vd) was 53.8 L/kg, the clearance is 967 mL/min/kg, the concentration at 1 h came to 27.3 ± 2.5 ng/mL and the concentration at 2 h worked out at 7.56 ± 1.8 ng/mL. In [9] (setting [17]), the concentration at 4 h was determined as 1.48 ± 0.56 ng/mL and the concentration at 7 h stood at 2.33 ± 1.18 ng/mL. In [9] (setting [18]), this compound showed an AUC of 95 ng·h/mL, a Cmax of 132 ng/mL, a distribution volume (Vd) of 140 L/kg and a clearance of 1360 mL/min/kg. Besides, the P-gp substrate status entry in the data set on P-gp was “substrate of P-gp”. Moreover, the “expected human brain nanomolar concentration” value in [10] (corresponding to 45.95 ng/g) is on record as “approximately 142.2 nM”. For the same compound, in data set [10] (pediatric Cmax 20.7 ng/mL x brain to plasma ratio 2.22), the “expected human brain concentration” value is given as “approximately 45.95 ng/g”. The “concentrations in xenograft, intestine, bladder, and heart tissue versus plasma” value in data set [11] is “higher concentrations”. Besides, the “brainstem concentration relative to cerebral cortex (times)” value in data set [12] is “more than 7”. Moreover, in data set [12] (setting [19]), the “concentration in brainstem tumor tissue” value is 550 ± 51 nM and the “concentration in cerebral cortex” value is reported as 70 ± 10 nM. For the same compound, the volume of distribution in data set [13] was 42 L/kg.

With `COc1cc2c(Nc3ccc(Br)cc3F)ncnc2cc1OCC1CCN(C)CC1` [vandetanib], the “concentrations in the brain after inhibition of P-gp with everolimus” value in [1] was “increased concentrations”.

The values are drawn from PMC8896403 (Cancer chemotherapy and pharmacology, 2021).
